ChEMBL document CHEMBL4043182, “On the synthesis of quinone-based BODIPY hybrids: New insights on antitumor activity and mechanism of action in cancer cells” (Bioorg Med Chem Lett, 2017)
Active and inactive are the calls of the source. The calls are words filed in the database; no cut-off is given here.

Assays:
[1] = system: MDA-MB-435; experiment: Antiproliferative activity against human MDA-MB-435 cells after 72 hrs by MTT assay; format: functional, cell-based; conditions: MDA-MB-435, 72 h
How it was run: (§1)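 MTT reduction: cancer lines plated at 0.7×10^5 to 0.3×10^6 cells/well, V79 and L929 fibroblasts at 0.5×10^5 cells/well. Compounds in DMSO (0.1%) were given for 24 h at 0.04–40.92 µM or 72 h at 0.04–8.19 µM. Fresh medium with 0.5 mg/mL MTT was added for 3 h, then formazan was dissolved in DMSO and read at 595 nm as % of control. IC50 came from nonlinear regression with 95% CI. Doxorubicin (0.001–1.06 µM) was the positive control. Triplicate, ≥3 repeats.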

[2] = system: L929; experiment: Induction of oxidative stress in mouse L929 cells assessed as total GSSG levels at 5 uM after 24 hrs by spectrophotometric analysis (reference value: 1.05 +/- 0.33 microg/mg); format: cell-based; conditions: l929, 24 h
[3] = system: PC-3; experiment: Induction of oxidative stress in human PC3 cells assessed as total intracellular thiol levels at 5 uM after 24 hrs by spectrophotometric analysis (reference value: 4.23 +/- 0.75 microg/mg); format: functional
[4] = system: HCT-116; experiment: Induction of oxidative stress in human HCT116 cells assessed as total GSSG levels at 5 uM treated 24 hrs post NAC addition measured after 24 hrs by spectrophotometric analysis (reference value: 1.19 +/- 0.37 microg/mg); format: functional
[5] = Drug uptake in mitochondria of human PC3 cells at 5 uM after 10 mins by MitoTracker Red dye-based confocal microscopic analysis; format: ADME, cell-based; conditions: pc-3, 10 min
How it was run: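 PC3 cells were grown in DMEM with 10% FBS, antibiotics and 2 mM L-glutamine at 37 °C, 5% CO2. Cells were incubated with compound (5 µM) plus LysoTracker Red or MitoTracker Red for 10 min at 37 °C. Live cells were imaged in phenol red-free DMEM by confocal microscopy with a 40X oil objective, exciting at 488 nm (compound) and 543 nm (tracker dyes).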

[6] = system: SW-620; experiment: Antiproliferative activity against human SW620 cells after 72 hrs by MTT assay; format: functional, cell-based; conditions: SW-620, 72 h; how it was run: as §1
[7] = system: HCT-116; experiment: Geno-toxicity in human HCT116 cells assessed as induction of DNA damage at 2.5 to 10 uM after 24 hrs in absence of NAC by alkaline comet assay; format: functional, cell-based
How it was run: (§2)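 Alkaline comet assay after 24 h at 2.5, 5 and 10 µM, with or without 24 h pretreatment with 5 mM NAC. Cells were trypsinized and embedded in 0.75% low-melting agarose, then lysed at pH 10, 4 °C, ≥1 h. DNA was unwound 20 min at pH >13 and electrophoresed 20 min at 25 V, 300 mA (0.86 V/cm), then stained with ethidium bromide. 100 cells (2 slides) were scored in classes 0–4 for a damage index. Mean ± SEM, three independent experiments in triplicate.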

[8] = Selective index, ratio of IC50 for mouse L929 cells to IC50 for human MDA-MB-435 cells
How it was run: (§3)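 Selectivity index is the ratio of the IC50 in a non-cancer murine line (V79 or L929) to the IC50 in the cancer line. […] MTT was 0.5 mg/mL for 3 h, formazan dissolved in DMSO and read at 595 nm as % of control. IC50s were derived by nonlinear regression; triplicate, at least three repeats.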

[9] = system: L929; experiment: Induction of oxidative stress in mouse L929 cells assessed as total GSSG levels at 5 uM treated 24 hrs post NAC addition measured after 24 hrs by spectrophotometric analysis (reference value: 1.05 +/- 0.33 microg/mg); format: cell-based; conditions: l929, 24 h
[10] = system: L929; experiment: Geno-toxicity in mouse L929 cells assessed as induction of DNA damage at 2.5 to 10 uM after 24 hrs in absence of NAC by alkaline comet assay; format: cell-based; conditions: l929, 24 h; how it was run: as §2
[11] = system: SF-295; experiment: Induction of oxidative stress in human SF295 cells assessed as total intracellular thiol levels at 5 uM after 24 hrs by spectrophotometric analysis (reference value: 4.51 +/- 0.83 microg/mg); format: functional
[12] = system: HCT-116; experiment: Induction of oxidative stress in human HCT116 cells assessed as GSH to GSSG ratio at 5 uM treated 24 hrs post NAC addition measured after 24 hrs by spectrophotometric analysis (reference value: 3.09 +/- 0.33 microg/mg); format: functional
[13] = system: V79; experiment: Antiproliferative activity against chinese hamster V79 cells after 72 hrs by MTT assay; format: cell-based; conditions: Cricetulus griseus, V79, 72 h; how it was run: as §1
[14] = system: SF-295; experiment: Cytotoxicity against human SF295 cells after 24 hrs in absence of GSH-OEt by MTT assay; format: functional, cell-based; conditions: SF-295, 24 h
How it was run: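 24 h MTT exposure (0.04–40.92 µM in 0.1% DMSO), with or without co-treatment with GSH ethyl ester (15 mM) to gauge the ROS contribution. MTT was 0.5 mg/mL for 3 h, with formazan dissolved in DMSO and absorbance at 595 nm expressed as % of control. Triplicate, repeated at least three times.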

[15] = system: HCT-116; experiment: Induction of oxidative stress in human HCT116 cells assessed as total GSH levels at 5 uM treated 24 hrs post NAC addition measured after 24 hrs by spectrophotometric analysis (reference value: 3.74 +/- 0.55 microg/mg); format: functional
[16] = system: L929; experiment: Induction of oxidative stress in mouse L929 cells assessed as GSH to GSSG ratio at 5 uM treated 24 hrs post NAC addition measured after 24 hrs by spectrophotometric analysis (reference value: 3.55 +/- 0.51 microg/mg); format: cell-based; conditions: l929, 24 h
How it was run: (§4)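 Cells were pretreated 24 h with 5 mM NAC, then exposed 24 h to test compound at 5 µM. Controls received 0.1% DMSO. Extracts were prepared by sonication and HClO4 precipitation, then neutralized with KOH. Total glutathione was read by DTNB/glutathione reductase/NADPH rate at 412 nm. GSSG was measured after 4-vinylpyridine (0.1%, 1 h, RT) and GSH derived by difference. Values are normalized to protein, triplicates, three independent runs.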

[17] = system: PC-3; experiment: Induction of oxidative stress in human PC3 cells assessed as total GSH levels at 5 uM treated 24 hrs post NAC addition measured after 24 hrs by spectrophotometric analysis (reference value: 3.04 +/- 0.51 microg/mg); format: functional; how it was run: as §4
[18] = system: HCT-116; experiment: Induction of oxidative stress in human HCT116 cells assessed as total intracellular thiol levels at 5 uM treated 24 hrs post NAC addition measured after 24 hrs by spectrophotometric analysis (reference value: 5.02 +/- 0.91 microg/mg); format: functional
[19] = system: HCT-116; experiment: Induction of oxidative stress in human HCT116 cells assessed as total intracellular thiol levels at 5 uM after 24 hrs by spectrophotometric analysis (reference value: 5.02 +/- 0.91 microg/mg); format: functional
[20] = Selective index, ratio of IC50 for chinese hamster V79 cells to IC50 for human PC3 cells; how it was run: as §3
[21] = system: PC-3; experiment: Antiproliferative activity against human PC3 cells after 72 hrs by MTT assay; format: functional, cell-based; conditions: PC-3, 72 h; how it was run: as §1
[22] = system: PC-3; experiment: Induction of oxidative stress in human PC3 cells assessed as total GSH levels at 5 uM after 24 hrs by spectrophotometric analysis (reference value: 3.04 +/- 0.51 microg/mg); format: functional
[23] = Selective index, ratio of IC50 for mouse L929 cells to IC50 for human HCT116 cells; how it was run: as §3

**Q.** What does the source list for `CC1(C)OC2=C(C(=O)C(=O)c3ccccc32)C1n1cc(CNC2=[N+]3C(=C(c4ccccc4)c4ccc(Cl)n4[B-]3(F)F)C=C2)nn1` (stereo not drawn)?
**A.** IC50 [1]: 810 nM; Activity [2]: 2.27 µg/mg; Activity [3]: 3.53 µg/mg; Activity [4]: 1.38 µg/mg; Drug uptake [5]: Metabolite_Notdetected; IC50 [6]: 680 nM; Activity [7]: Active; Ratio IC50 [8]: 1.1; Activity [9]: 1.24 µg/mg; Activity [10]: Toxic; Activity [11]: 3.44 µg/mg; Activity [12]: 2.63 µg/mg; IC50 [13]: 650 nM; IC50 [14]: 1960 nM; Activity [15]: 3.71 µg/mg; Activity [16]: 3.08 µg/mg; Activity [17]: 3.13 µg/mg; Activity [18]: 5.12 µg/mg; Activity [19]: 3.81 µg/mg; Ratio IC50 [20]: 1.7; IC50 [21]: 380 nM; Activity [22]: 1.35 µg/mg; Ratio IC50 [23]: 3
